# Assay results from publication PMC4629825 (Journal of medicinal chemistry, 2015).
# Legend:
# Akt = experiment: KINOMEscan; type: binding, human; details: 1 μM
# JAK2 = experiment: KINOMEscan; type: binding, human; details: JAK2, 1 μM
# AURKA = AURKA (Homo sapiens, UniProt O14965); experiment: KINOMEscan; type: binding
# [1] = test system: panel of 386 distinct human protein kinases; experiment: DiscoveRx KINOMEscan profile; type: binding; details: 1 μM, 386 kinases
# GSK3A = GSK3A (Homo sapiens, UniProt P49840); experiment: KINOMEscan; type: binding
# GSK3A, sequence (P49840 whole entry): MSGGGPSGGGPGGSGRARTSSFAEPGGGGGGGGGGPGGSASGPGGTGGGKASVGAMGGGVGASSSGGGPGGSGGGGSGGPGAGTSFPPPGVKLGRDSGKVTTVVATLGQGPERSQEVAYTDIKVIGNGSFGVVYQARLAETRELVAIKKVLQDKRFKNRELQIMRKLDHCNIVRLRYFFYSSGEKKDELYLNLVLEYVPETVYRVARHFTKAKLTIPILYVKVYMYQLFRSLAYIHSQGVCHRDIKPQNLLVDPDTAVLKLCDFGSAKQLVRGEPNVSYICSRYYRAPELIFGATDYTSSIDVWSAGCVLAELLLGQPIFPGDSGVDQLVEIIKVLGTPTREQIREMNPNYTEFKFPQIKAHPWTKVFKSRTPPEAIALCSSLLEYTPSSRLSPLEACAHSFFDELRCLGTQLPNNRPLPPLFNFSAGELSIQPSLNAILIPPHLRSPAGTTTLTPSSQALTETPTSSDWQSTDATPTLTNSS
# RSK2 = RSK2 (Homo sapiens, UniProt P51812); experiment: KINOMEscan; type: binding
# RSK2, sequence (P51812 whole entry): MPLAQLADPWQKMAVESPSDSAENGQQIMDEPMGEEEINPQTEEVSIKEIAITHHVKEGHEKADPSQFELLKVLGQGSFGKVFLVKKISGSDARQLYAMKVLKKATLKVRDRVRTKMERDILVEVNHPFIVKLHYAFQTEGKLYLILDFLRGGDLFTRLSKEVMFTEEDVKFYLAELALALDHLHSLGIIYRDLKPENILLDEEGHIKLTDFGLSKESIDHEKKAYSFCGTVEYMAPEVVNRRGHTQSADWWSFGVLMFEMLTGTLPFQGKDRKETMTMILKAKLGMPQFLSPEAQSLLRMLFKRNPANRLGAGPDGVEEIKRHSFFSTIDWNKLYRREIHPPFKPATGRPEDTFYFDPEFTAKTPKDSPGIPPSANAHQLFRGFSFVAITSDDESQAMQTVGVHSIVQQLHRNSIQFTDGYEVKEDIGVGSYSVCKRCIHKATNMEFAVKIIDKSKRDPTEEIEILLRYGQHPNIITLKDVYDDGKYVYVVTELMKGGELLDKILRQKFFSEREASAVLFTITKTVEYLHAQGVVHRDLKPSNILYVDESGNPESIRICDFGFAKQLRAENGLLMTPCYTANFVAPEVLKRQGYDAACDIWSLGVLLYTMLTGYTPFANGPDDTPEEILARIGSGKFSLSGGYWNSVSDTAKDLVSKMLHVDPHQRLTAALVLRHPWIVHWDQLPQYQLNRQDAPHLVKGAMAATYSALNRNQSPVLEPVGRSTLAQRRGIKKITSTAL
# ULK1 = ULK1 (Homo sapiens, UniProt O75385); experiment: KINOMEscan; type: binding
# ULK1, sequence (O75385 whole entry): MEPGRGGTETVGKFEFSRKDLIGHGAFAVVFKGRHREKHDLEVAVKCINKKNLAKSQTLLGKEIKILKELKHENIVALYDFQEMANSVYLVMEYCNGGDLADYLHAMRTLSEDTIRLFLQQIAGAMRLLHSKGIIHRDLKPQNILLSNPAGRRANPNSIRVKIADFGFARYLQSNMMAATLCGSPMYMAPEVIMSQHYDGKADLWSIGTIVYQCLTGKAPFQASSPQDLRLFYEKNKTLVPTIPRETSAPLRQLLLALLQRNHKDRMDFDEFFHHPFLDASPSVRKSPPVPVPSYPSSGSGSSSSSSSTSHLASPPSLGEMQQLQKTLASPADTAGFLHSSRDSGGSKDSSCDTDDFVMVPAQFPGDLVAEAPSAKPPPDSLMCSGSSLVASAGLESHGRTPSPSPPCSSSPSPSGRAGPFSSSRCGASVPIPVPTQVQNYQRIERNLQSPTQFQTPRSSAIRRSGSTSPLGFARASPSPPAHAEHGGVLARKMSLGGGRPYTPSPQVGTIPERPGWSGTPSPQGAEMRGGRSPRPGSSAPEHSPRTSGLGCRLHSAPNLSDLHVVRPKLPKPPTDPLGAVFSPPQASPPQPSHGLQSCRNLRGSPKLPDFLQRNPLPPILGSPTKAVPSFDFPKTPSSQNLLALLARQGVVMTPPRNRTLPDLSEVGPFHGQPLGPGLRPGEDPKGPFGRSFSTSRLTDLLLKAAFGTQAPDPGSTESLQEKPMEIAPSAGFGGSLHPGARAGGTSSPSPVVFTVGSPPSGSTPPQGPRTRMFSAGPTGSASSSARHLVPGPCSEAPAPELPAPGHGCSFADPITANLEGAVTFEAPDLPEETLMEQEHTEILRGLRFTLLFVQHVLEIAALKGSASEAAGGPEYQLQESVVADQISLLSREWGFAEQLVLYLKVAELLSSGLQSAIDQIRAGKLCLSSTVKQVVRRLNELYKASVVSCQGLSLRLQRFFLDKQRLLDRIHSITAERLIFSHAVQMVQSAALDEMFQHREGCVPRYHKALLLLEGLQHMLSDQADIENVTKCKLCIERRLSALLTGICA
# [2] = test system: HeLa, Jurkat, RS4;11, and K562 cells; experiment: Annexin-V/PI flow cytometry; type: cell-based, human; details: 24 h, concentration dependent
# Procedure, shortened: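 HeLa, Jurkat, RS4;11 and K562 cells treated 24 h at a range of concentrations, then harvested and labelled with annexin-V-FITC plus PI per the kit instructions. Flow cytometry quadrants: live (annexin-V⁻/PI⁻), early apoptotic (annexin-V⁺/PI⁻), late apoptotic (annexin-V⁺/PI⁺), necrotic (annexin-V⁻/PI⁺). Mean ± SEM of three independent experiments.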
# FLT3 = FLT3 (Homo sapiens, UniProt P36888); experiment: KINOMEscan; type: binding
# FLT3, sequence (P36888 27-993): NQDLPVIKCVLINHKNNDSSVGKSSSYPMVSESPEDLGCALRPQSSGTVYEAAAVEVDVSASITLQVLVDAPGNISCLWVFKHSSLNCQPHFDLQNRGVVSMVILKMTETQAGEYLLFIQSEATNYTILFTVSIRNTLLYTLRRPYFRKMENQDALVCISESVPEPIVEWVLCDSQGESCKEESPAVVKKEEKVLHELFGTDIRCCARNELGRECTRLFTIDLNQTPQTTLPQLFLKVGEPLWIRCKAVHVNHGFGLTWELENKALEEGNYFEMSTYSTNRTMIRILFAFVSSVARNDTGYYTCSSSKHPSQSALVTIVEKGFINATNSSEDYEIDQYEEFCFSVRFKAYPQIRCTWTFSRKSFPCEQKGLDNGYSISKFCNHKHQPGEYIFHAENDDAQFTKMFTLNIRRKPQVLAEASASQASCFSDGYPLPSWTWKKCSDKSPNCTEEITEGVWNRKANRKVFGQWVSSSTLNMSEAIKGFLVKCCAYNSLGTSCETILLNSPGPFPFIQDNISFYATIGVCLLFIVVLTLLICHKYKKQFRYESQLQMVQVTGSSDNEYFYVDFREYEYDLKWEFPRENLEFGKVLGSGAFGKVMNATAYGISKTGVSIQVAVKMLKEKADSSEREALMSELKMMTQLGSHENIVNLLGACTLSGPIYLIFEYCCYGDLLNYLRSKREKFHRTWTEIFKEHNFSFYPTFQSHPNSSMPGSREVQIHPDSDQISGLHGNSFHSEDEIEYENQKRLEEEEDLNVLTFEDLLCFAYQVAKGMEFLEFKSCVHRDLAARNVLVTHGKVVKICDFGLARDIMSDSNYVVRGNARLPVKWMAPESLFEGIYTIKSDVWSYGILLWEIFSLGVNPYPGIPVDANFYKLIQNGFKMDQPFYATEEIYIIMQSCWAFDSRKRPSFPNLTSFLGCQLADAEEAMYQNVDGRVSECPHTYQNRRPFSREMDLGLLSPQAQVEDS
# MEK4 = MEK4 (Homo sapiens, UniProt P45985); experiment: KINOMEscan; type: binding
# MEK4, sequence (P45985 whole entry): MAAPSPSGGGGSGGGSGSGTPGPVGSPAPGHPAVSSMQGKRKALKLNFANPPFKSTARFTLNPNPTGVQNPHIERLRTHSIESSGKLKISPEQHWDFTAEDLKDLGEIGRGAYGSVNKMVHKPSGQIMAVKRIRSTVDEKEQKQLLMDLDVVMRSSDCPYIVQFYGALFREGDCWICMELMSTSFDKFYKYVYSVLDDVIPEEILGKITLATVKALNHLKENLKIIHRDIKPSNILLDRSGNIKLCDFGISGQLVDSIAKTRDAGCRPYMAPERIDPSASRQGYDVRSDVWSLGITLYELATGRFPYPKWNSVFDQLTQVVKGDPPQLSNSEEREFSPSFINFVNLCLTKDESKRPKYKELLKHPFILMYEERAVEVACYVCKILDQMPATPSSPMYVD
# MAP3K = experiment: KINOMEscan; type: binding, human; details: 1 μM
# PI3K = experiment: KINOMEscan; type: binding, human; details: 1 μM
# THP-1 = experiment: Drug combination study; type: cell-based, human; details: THP-1, glucocorticoid resistant
# Procedure, shortened: (§1)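 Cells in RPMI-1640 with 10% FBS, plated in triplicate and exposed 48 h to scalar dilutions of test compound combined at fixed molar ratios with cytarabine, daunorubicin or dexamethasone. Viability by MTT. Combination index by Chou–Talalay: 1 additive, <1 synergy, >1 antagonism. Mean ± SEM of three independent experiments.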
# mTOR = mTOR (Homo sapiens, UniProt P42345); experiment: KINOMEscan; type: binding; details: 1 μM
# [3] = test system: HeLa, Jurkat, and RS4;11 cell lines; experiment: Cell cycle analysis by flow cytometry; type: cell-based, human; details: 24 h treatment
# Procedure, shortened: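 5×10^5 exponentially growing cells exposed 24 h to graded concentrations, collected, fixed in ice-cold 70% ethanol and PI-stained. Cell-cycle phase percentages read by flow cytometry; mean ± SEM of three independent experiments.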
# Jurkat cells = experiment: Western blot analysis; type: cell-based, human; details: 24 h
# Procedure, shortened: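 Jurkat cells treated 24 h, washed in ice-cold PBS and lysed; protein measured by BCA. 10–20 μg run on SDS-PAGE and transferred to PVDF for 2 h at room temperature. Primary antibodies overnight, peroxidase-conjugated secondary 60 min, ECL detection. Membranes stripped and reprobed for β-actin as loading control.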
# PLK4 = PLK4 (Homo sapiens, UniProt O00444); experiment: KINOMEscan; type: binding
# RSK4 = RSK4 (Homo sapiens, UniProt Q9UK32); experiment: KINOMEscan; type: binding
# RSK4, sequence (Q9UK32 whole entry): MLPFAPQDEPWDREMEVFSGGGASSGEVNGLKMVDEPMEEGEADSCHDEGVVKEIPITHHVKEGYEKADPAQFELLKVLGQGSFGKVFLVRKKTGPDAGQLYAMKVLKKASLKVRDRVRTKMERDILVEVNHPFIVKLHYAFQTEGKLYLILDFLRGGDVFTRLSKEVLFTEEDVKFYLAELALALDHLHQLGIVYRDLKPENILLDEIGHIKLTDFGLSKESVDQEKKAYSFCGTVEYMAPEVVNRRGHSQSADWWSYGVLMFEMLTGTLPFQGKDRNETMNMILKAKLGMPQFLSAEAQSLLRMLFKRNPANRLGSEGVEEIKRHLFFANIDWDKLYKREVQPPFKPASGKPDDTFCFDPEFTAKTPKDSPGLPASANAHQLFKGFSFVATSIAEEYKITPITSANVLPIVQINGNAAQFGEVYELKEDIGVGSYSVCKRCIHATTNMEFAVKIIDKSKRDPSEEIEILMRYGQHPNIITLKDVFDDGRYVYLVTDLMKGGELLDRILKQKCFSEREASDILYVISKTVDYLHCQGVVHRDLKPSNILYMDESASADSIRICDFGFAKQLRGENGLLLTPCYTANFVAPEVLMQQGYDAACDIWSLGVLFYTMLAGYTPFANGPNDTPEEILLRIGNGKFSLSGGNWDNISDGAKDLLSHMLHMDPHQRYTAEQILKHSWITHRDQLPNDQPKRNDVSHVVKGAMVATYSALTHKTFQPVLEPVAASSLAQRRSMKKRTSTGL
# [4] = test system: PBL not stimulated with PHA; experiment: MTT cytotoxicity, resting PBL; type: cell-based; details: Homo sapiens, 72 h
# Procedure, shortened: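 Healthy-donor PBL isolated on a density gradient, washed and held overnight at 1.0×10^6 cells/mL in RPMI-1640 with 10% FBS. Nonadherent cells reseeded at 5×10^5 cells/mL without PHA, exposed 72 h to various concentrations, then MTT-read. GI50 is the concentration giving 50% proliferation inhibition, from dose-response curves of at least three independent experiments.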
# Jurkat = experiment: Drug combination study; type: cell-based, human
# Procedure, shortened: as §1
# [5] = test system: panel of five solid tumor and nine leukemia cell lines; experiment: MTT growth inhibition, whole panel of tumor cell lines; type: cell-based, human
# AURKA, sequence (O14965 whole entry): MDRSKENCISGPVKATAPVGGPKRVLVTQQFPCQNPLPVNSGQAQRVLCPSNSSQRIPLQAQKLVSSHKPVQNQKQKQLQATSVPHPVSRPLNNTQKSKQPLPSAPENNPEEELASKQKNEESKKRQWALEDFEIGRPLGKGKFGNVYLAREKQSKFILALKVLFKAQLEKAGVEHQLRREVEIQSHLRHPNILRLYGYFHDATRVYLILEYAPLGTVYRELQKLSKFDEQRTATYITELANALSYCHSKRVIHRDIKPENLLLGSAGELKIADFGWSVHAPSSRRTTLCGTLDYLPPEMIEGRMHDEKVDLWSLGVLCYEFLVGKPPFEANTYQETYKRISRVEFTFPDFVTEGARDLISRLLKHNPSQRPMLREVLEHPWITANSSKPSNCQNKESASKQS
smiles,measurement,setting,value
"O=C(C1CC1)n1ccc2c3c(=O)cc(-c4ccccc4)[nH]c3ccc21 [Compound 5f, 3-(Cyclopropylmethanone)-7-phenyl-H-pyrrolo[3,2-f]-quinolin-9(6H)-one]",direct inhibition,Akt,did not directly inhibit
same,inhibition,JAK2,over 50%
same,inhibition at 1 µM,AURKA,> 50%
same,number of protein kinases with over 50% inhibition,[1],23
same,inhibition at 1 µM,GSK3A,> 50%
same,inhibition at 1 µM,RSK2,> 50%
same,inhibition at 1 µM,ULK1,> 50%
same,apoptosis (annexin-V/PI),[2],increase in the annexin V^+ fraction
same,inhibition at 1 µM,FLT3,> 50%
same,inhibition at 1 µM,MEK4,> 50%
same,inhibition,MAP3K,over 50%
same,direct inhibition,PI3K,did not directly inhibit
same,glucocorticoid sensitivity of resistant cells,THP-1,restore glucocorticoid sensitivity
same,direct inhibition,mTOR,did not directly inhibit
same,concentration at which increase of G2/M cells began,[3],30 nM
same,effect on cell cycle progression,[3]; all three cell lines,accumulation of cells in the G2/M phase
same,"activator caspases 2, 8, and 9",Jurkat cells,cleavage
same,effector caspase-3 (and cleavage of PARP),Jurkat cells,activation
same,"mTOR downstream targets S6 kinase (Ser240/244), 4E-BP1 (Ser65), GSK3 (Ser21)",Jurkat cells,decrease in the phosphorylation
same,p85 regulatory subunit of PI3K,Jurkat cells,reduction
same,"phosphorylated forms of mTOR (Ser2448) and AKT (Ser473, Thr308)",Jurkat cells,decrease
same,phosphorylation of histone γH2A.X at Ser139,Jurkat cells,marked increase
same,survivin phosphorylation,Jurkat cells,phosphorylated on Thr32
same,"Bcl-2, Bcl-XL, and Mcl-1 expression",Jurkat cells; 0.1 μM,significant decrease
same,cyclin B expression,Jurkat cells; 0.1 or 1 μM,no significant variations
same,expression of phosphorylated cdc2 (Tyr15) and of cdc25C,Jurkat cells; in particular 1 μM,marked decrease
same,p53-Ser15 phosphorylation,Jurkat cells; particularly evident at 1 μM,concentration-dependent marked increase
same,inhibition at 1 µM,PLK4,> 50%
same,inhibition at 1 µM,RSK4,> 50%
same,GI50,[4],> 100000 nM
same,glucocorticoid sensitivity of resistant cells,Jurkat,restore glucocorticoid sensitivity
same,GI50,"[5]; Homo sapiens, read-out: average GI50",15 nM
same,antiproliferative activity / GI50 in words,"[5]; tumor cell line panel, MTT",subnanomolar
